In test [1] the test system is HBV replication in AML12HBV10 cells. As to the kind of experiment: Antiviral dot blot hybridization assay of HBV DNA in AML12HBV10 cells. In kind it is cell-based, hepatitis B virus (mouse hepatocyte-derived cell line).
Test [2] shares this test system. To be noted: HBV AML12HBV10 cell line; cited from earlier work.
Test [3] deals with HBV capsid assembly and pgRNA encapsidation in AML12HBV10 cells. The experiment in a line: Mode of action study in AML12HBV10 cells. To be noted: 2 days, ETV 1 μM; for amount of encapsidated pgRNA / viral DNA replication intermediates: Bay 41-4109 2 μM, DVR-23 5 μM; for amount of encapsidated pgRNA / viral DNA replication intermediates / amount of total viral RNA / amount of core protein: 17 or 18 1 or 5 μM; for amount of encapsidated pgRNA / amount of total viral RNA: Northern blot; for viral DNA replication intermediates: Southern blot; for amount of core protein: Western blot. In kind it is cell-based, hepatitis B virus (mouse hepatocyte-derived cell line). The essentials: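 Mouse hepatocyte-derived AML12HBV10 cells carry a tetracycline-inducible, envelope-deficient HBV genome. They were seeded in 24-well plates, kept with tet (negative control) or without it for 24 h, then DMSO- or compound-treated for 48 h. Read-outs: total RNA and encapsidated pgRNA by Northern blot (rRNA loading); Cp by Western blot with antibody to its C-terminal 14 residues (β-actin loading); capsids and core DNA by native agarose particle gel.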
A general note: A western blot detects proteins with antibodies after separation by electrophoresis.

Results on 27 molecules are retold here after publication PMC10753860 (European journal of medicinal chemistry, 2023).

By EC50 is commonly meant the concentration at which the effect is half-maximal. Low values mean an effect from little substance, high ones a need for much substance.

For `O=C(Nc1ccc(F)c(Cl)c1)N1CCN[C@H]2CCCC[C@H]21` (relative stereo) [Compound 34, Cis-N-(3-chloro-4-fluorophenyl)octahydroquinoxaline-1(2H)-carboxamide], the “anti-HBV activity (in words)” value in test [1] (AML12HBV10 cells) is “loss of activity”.
Regarding `O=C(Nc1ccc(F)c(Cl)c1)c1cccc2c1OCCO2` [38017 (8)], the “EC50 (in words)” value in test [2] is “sub-micromolar”.
As to `COC(=O)C1=C(C)NC(c2ncc(F)cc2F)=N[C@H]1c1ccc(F)cc1Cl` [Bay 41-4109], in test [3], the “amount of encapsidated pgRNA” value is recorded as “significantly reduced” and the “viral DNA replication intermediates” value was “viral DNA replication was inhibited”.
Turning to `O=C(Nc1ccc(F)c(Cl)c1)N1CCNc2ccccc21` [Compound 17, N-(3-chloro-4-fluorophenyl)-3,4-dihydroquinoxaline-1(2H)-carboxamide], in test [3], the “amount of total viral RNA” value is reported as “did not alter”, the “amount of core protein” value is given as “did not alter”, the “amount of encapsidated pgRNA” value is recorded as “drastically reduced” and the “viral DNA replication intermediates” value is given as “drastically reduced”.
As to `O=C(Nc1ccc(F)c(Cl)c1)N1CCN(C(=O)Nc2ccc(F)c(Cl)c2)c2ccccc21` [Compound 18, N^1,N^4-bis(3-chloro-4-fluorophenyl)-2,3-dihydroquinoxaline-1,4-dicarboxamide], in test [3], the “amount of total viral RNA” value was “did not alter”, the “amount of core protein” value is “did not alter”, the “amount of encapsidated pgRNA” value is “drastically reduced” and the “viral DNA replication intermediates” value is on record as “drastically reduced”.
On to `O=C(Nc1ccc(F)c(Cl)c1)C1CCNc2ccccc21` (stereo not drawn) [Compound 23, N-(3-chloro-4-fluorophenyl)-1,2,3,4-tetrahydroquinoline-4-carboxamide], for which the “anti-HBV activity (in words)” value in test [1] (AML12HBV10 cells) is listed as “loss of activity”.
Regarding `O=S(=O)(Nc1ccc(F)c(Cl)c1)N1CCNc2ccccc21` [Compound 26, N-(3-chloro-4-fluorophenyl)-3,4-dihydroquinoxaline-1(2H)-sulfonamide], in test [1] (AML12HBV10 cells), the “anti-HBV activity (in words)” value is “loss of activity”.
With `O=C(Nc1ccc(F)c(Cl)c1)N1CCCc2ccccc21` [Compound 27, N-(3-chloro-4-fluorophenyl)-3,4-dihydroquinoline-1(2H)-carboxamide], the “reduction of activity relative to 17” value in test [1] (AML12HBV10 cells, replacement of 4-N with CH2) is 3 fold.
As to `NC1CCN(C(=O)Nc2ccc(F)c(Cl)c2)c2ccccc21` (stereo not drawn) [Compound 28, 4-Amino-N-(3-chloro-4-fluorophenyl)-3,4-dihydroquinoline-1(2H)-carboxamide], the “anti-HBV activity (in words)” value in test [1] (AML12HBV10 cells) was “no activity was observed”.
Same read-out and setting: to `O=C1CN(C(=O)Nc2ccc(F)c(Cl)c2)c2ccccc2N1` [Compound 29, N-(3-chloro-4-fluorophenyl)-3-oxo-3,4-dihydroquinoxaline-1(2H)-carboxamide] belongs “inactive”; to `O=C(Nc1ccc(F)c(Cl)c1)N1CCc2ccccc21` [Compound 30, N-(3-chloro-4-fluorophenyl)indoline-1-carboxamide], “maintained activity”.
The same measure, in the same setting: as for `O=C(Nc1ccc(F)c(Cl)c1)N1CCCCc2ccccc21` [Compound 32, N-(3-chloro-4-fluorophenyl)-2,3,4,5-tetrahydro-1H-benzo[b]azepine-1-carboxamide], the entry is “diminished the activity”; as for `O=C(Nc1ccc(F)c(C(F)F)c1)N1CCNc2ccccc21` [Compound 35, N-(3-(difluoromethyl)-4-fluorophenyl)-3,4-dihydroquinoxaline-1(2H)-carboxamide], “improved the potencies”; as for `O=C(NCc1cccc(Cl)c1)N1CCNc2ccccc21` [Compound 44, N-(3-chlorobenzyl)-3,4-dihydroquinoxaline-1(2H)-carboxamide], “reduced the activity”.
On the same count and under the same terms, to `O=C(Cc1ccc(F)c(Cl)c1)N1CCNc2ccccc21` [Compound 45, 2-(3-chloro-4-fluorophenyl)-1-(3,4-dihydroquinoxalin-1(2H)-yl)ethanone] belongs “loss of activity”; to `O=C(Nc1ccc(F)c(Cl)c1)N1c2ccccc2NCC1CN1CCOCC1` (stereo not drawn) [Compound 71, N-(3-chloro-4-fluorophenyl)-2-(morpholinomethyl)-3,4-dihydroquinoxaline-1(2H)-carboxamide], “reduced the activity significantly”.
In the case of `O=C(Nc1ccc(F)c(Cl)c1)N1c2ccccc2NCC1c1ccccc1` (stereo not drawn) [Compound 74, N-(3-chloro-4-fluorophenyl)-2-phenyl-3,4-dihydroquinoxaline-1(2H)-carboxamide], in test [1] (AML12HBV10 cells), the “anti-HBV activity (in words)” value is “sub-micromolar activity”.
Still for that read-out and setting: as for `CC1(C)CCN(CC2CNc3ccccc3N2C(=O)Nc2ccc(F)c(Cl)c2)CC1` (stereo not drawn) [Compound 76, N-(3-chloro-4-fluorophenyl)-2-((4,4-dimethylpiperidin-1-yl)methyl)-3,4-dihydroquinoxaline-1(2H)-carboxamide], the entry is “loss of activity”.
For `N#Cc1cc(NC(=O)N2c3ccccc3NCC2CN2CCC(F)(F)CC2)ccc1F` (stereo not drawn) [Compound 86, N-(3-cyano-4-fluorophenyl)-2-((4,4-difluoropiperidin-1-yl)methyl)-3,4-dihydroquinoxaline-1(2H)-carboxamide], the EC50 in test [1] (Hepatitis B virus, AML12HBV10, in Mus musculus) was around 100 nM.
Consider `O=C(Nc1ccc(F)c(C(F)(F)F)c1)N1c2ccccc2NCC1CN1CCC(F)(F)CC1` (stereo not drawn) [Compound 87, 2-((4,4-difluoropiperidin-1-yl)methyl)-N-(4-fluoro-3-(trifluoromethyl)phenyl)-3,4-dihydroquinoxaline-1(2H)-carboxamide], for which the “anti-HBV activity (in words)” value in test [1] (AML12HBV10 cells) is “moderate sub-micromolar”.
Regarding `O=C(Nc1cccc(Cl)c1)N1c2ccccc2NCC1CN1CCC(F)(F)CC1` (stereo not drawn) [Compound 89, N-(3-chlorophenyl)-2-((4,4-difluoropiperidin-1-yl)methyl)-3,4-dihydroquinoxaline-1(2H)-carboxamide], the “anti-HBV activity (in words)” value in test [1] (AML12HBV10 cells) is “moderate sub-micromolar”.
The same measure, in the same setting: as for `O=C(Nc1cc(F)c(F)c(F)c1)N1CCN(C(=O)Nc2ccc(F)c(Cl)c2)c2ccccc21` [Compound 95, N^1-(3-chloro-4-fluorophenyl)-N^4-(3,4,5-trifluorophenyl)-2,3-dihydroquinoxaline-1,4-dicarboxamide], the entry is “sub-micromolar activities”.
The same measure, in the same setting: to `O=C(Nc1ccc(F)c(Cl)c1)N1CCN(C(=O)Nc2cc(Cl)c(F)cc2F)c2ccccc21` [Compound 96, N^1-(5-chloro-2,4-difluorophenyl)-N^4-(3-chloro-4-fluorophenyl)-2,3-dihydroquinoxaline-1,4-dicarboxamide] belongs “sub-micromolar activities”; to `O=C(Nc1ccc(F)c(Cl)c1)N1CC(CN2CCC(F)(F)C2)N(C(=O)Nc2ccc(F)c(Cl)c2)c2ccccc21` (stereo not drawn) [Compound 97, N^1,N4-bis(3-chloro-4-fluorophenyl)-2-((3,3-difluoropyrrolidin-1-yl)methyl)-2,3-dihydroquinoxaline-1,4-dicarboxamide], “did not help to improve the activity significantly”; to `O=C(Nc1ccc(F)c(Cl)c1)N1CC(CN2CCC(F)(F)CC2)N(C(=O)Nc2ccc(F)c(Cl)c2)c2ccccc21` (stereo not drawn) [Compound 98, N^1,N^4-bis(3-chloro-4-fluorophenyl)-2-((4,4-difluoropiperidin-1-yl)methyl)-2,3-dihydroquinoxaline-1,4-dicarboxamide], “did not help to improve the activity significantly”.
Regarding `CCC(C)NS(=O)(=O)c1ccc(F)c(C(=O)Nc2ccc(F)c(F)c2)c1` (stereo not drawn) [DVR-23], in test [3], the “amount of encapsidated pgRNA” value is given as “significantly reduced” and the “viral DNA replication intermediates” value is “viral DNA replication was inhibited”.
As for `C=C1[C@H](CO)[C@@H](O)C[C@@H]1n1cnc2c(=O)[nH]c(N)nc21` [ETV, Entecavir], in test [3], the “amount of total viral RNA” value is on record as “did not alter”, the “amount of core protein” value is given as “did not alter”, the “amount of encapsidated pgRNA” value was “did not alter” and the “viral DNA replication intermediates” value is given as “drastically reduced”. In addition, in test [3] (particle gel assay), the “amount of capsid-associated viral DNA” value was “drastically reduced”.
